Granule exo inh = blocks lytic granule exocytosis; TALL-104 LAMP-1 surface exposure, flow cytometry; cells stimulated with thapsigargin and PMA; inhibition, % at 10 µM; actives 0.66% (n = 360,000);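 active means inhibition above about 55%, limit read from the data; inconclusive means no clear call, values can overlap the other calls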
EBI2 antag = antagonists of human EBI2 receptor. actives 0.81% (n = 360,000). EBI2 beta-arrestin recruitment, luminescence, 7a,25-OHC stimulated. P32249. inhibition, % at 5 µM; in the data active means inhibition above about 38%;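 further: enzyme fragment complementation signal reports receptor beta-arrestin coupling in cells; 0% = agonist plus DMSO wells and 100% = wells without agonist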
MC4R antag cAMP = blocks human MC4R cAMP signaling. MC4R-expressing cells, MTII-stimulated cAMP, LANCE TR-FRET. inhibition, % at 6.5 µM. actives 0.48% (n = 360,000). AID 540295;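 active means inhibition above its plate's cutoff, the mean of tested wells on that plate plus 3 SD, cut at about 29% in these data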;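 further: 0% = Melanotan II alone and 100% = Melanotan II plus saturating MCL0020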
Target sequence (P32245 whole entry, looked up): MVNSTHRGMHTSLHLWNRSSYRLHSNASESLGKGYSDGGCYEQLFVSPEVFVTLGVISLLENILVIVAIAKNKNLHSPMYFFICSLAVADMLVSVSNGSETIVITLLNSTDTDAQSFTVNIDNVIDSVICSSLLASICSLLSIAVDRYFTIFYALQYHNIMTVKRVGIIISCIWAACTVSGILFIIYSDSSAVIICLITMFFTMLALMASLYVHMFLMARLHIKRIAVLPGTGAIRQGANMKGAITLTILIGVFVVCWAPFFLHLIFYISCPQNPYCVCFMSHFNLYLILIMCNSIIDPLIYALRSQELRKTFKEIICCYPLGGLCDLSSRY
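System: U2OS cells stably expressing human melanocortin 4 receptor (MC4R). Reagent: Melanotan II challenge after compound preincubation. Doses: 6.5 µM. Times: 30-min compound, 1-h challenge, 1-h detection, room temperature. Measured by: TR-FRET with Eu-cAMP and labeled anti-cAMP, 671 nm. Replicates: singlicate.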
MC4R barr agon = agonists of human melanocortin 4 receptor (MC4R) beta-arrestin | P32245 | U2OS MC4R beta-arrestin complementation, luminescence; percent of melanotan II response, DMSO zero | activation, % at 8.9 µM | actives 0.98% (n = 360,000);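 active means activation above a per-plate cutoff, the mean activation of sample wells on that plate plus 3 SD, cut at about 8% in these data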
Myeloid diff 2 = myeloid differentiation induction; actives 1% (n = 360,000); AID 624256; ER-HoxA9 myeloid progenitors, lysozyme-GFP differentiation, flow cytometry; calls only at 10 µM;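 active means normalized GFP-positive differentiation at or above the plate's own cutoff, the solvent-only control mean plus 3 SD; inconclusive means no clear call, values can overlap the other calls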;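 further: cells exposed to compound for four days before flow analysis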
Myeloid diff CP1 = promotes myeloid progenitor differentiation. shares compounds with Myeloid diff 2. ER-HoxA9 myeloid progenitors, GFP/Mac1 double-positive flow. calls only. actives 2% (n = 2,300). AID 651706;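 active means share of green or green-and-red cells above 9 and 9% in run 1 or 4 and 3% in run 2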
GFP autofluor = flagged as fluorescent in myeloid differentiation counter-screen; ER-HoxA9 myeloid progenitors, no estrogen, GFP autofluorescence flow cytometry; vehicle wells 0%, positive control 100%; fluorescence response, % (test concentration not listed); shares compounds with Myeloid diff 2; AID 651707; actives 7.4% (n = 2,300);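 active means over 5% cells positive for green fluorescent reporter, or over 2% positive for both it and APC stain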;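 further: range taken on the double positive population between DMSO and positive control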
* = called active by the depositor; i = inactive; ? = inconclusive; . = not tested or not shown; + = active, no number. The list is not random: actives were taken first. Their share in the collection is about 3.7%.

SMILES	Granule exo inh	EBI2 antag	MC4R antag cAMP	MC4R barr agon	Myeloid diff 2	Myeloid diff CP1	GFP autofluor
Cc1cc(C)cc(OCc2nc(-c3cccnc3)no2)c1	-3.9	2.4	2.4	-2.8	+	i	0.3
CCOC(=O)c1ccc(N2C(=O)CC(N(C)CCc3ccc(OC)c(OC)c3)C2=O)cc1 (stereo not given)	2.5	2.9	6.8	-0.8	i	i	0.5
O=C(CN1CCN(C(=O)c2ccco2)CC1)Nc1cccc([N+](=O)[O-])c1	0.2	-14.8	4.7	-1.3	i	.	.
O=C(CSc1nc2ccccc2c(=O)n1CCCN1CCOCC1)Nc1ccc(F)c(Cl)c1	-3.1	10.9	0.3	1.3	i	.	.
CCOC1=C/C(=C/c2c(N)n3nc(-c4ccccc4)sc3nc2=O)C=CC1=O	-0.6	1.3	-7.1	-3.4	+	i	5.2*
Cc1cc(Br)c(OCc2ccc(C(=O)N/N=C/c3ccc[nH]3)cc2)c(Br)c1	-1.0	25.2	11.4	1.1	?	.	.
COc1ccc(-n2c(C)nnc2SCC(=O)N2C(C)CCCC2C)cc1 (stereo not given)	-4.8	-1.0	16.0	1.0	+	i	0.3
O=C(N/N=C/C1=C(N2CCOCC2)C(=C\c2ccccc2)/CC1)Nc1ccccc1	-6.9	28.4	12.1	2.4	i	.	.
COc1ccc(N2C(=O)c3ccccc3S2(=O)=O)cc1	1.6	-4.2	-0.4	0.2	i	.	.
CC(=O)NC1CC2CCCC(C1)N2S(=O)(=O)c1cccc(F)c1 (stereo not given)	-0.4	-14.1	7.1	1.8	+	i	0.0
CS(=O)(=O)N1CCN(C(=O)COc2ccccc2)CC1	-0.5	-2.5	0.9	-2.8	i	.	.
COc1nc(-c2ccccc2)nc(C)c1CC(=O)O	0.8	-7.8	-1.6	3.0	i	i	0.0
COc1cc(CN2C[C@@H](CO)O[C@@H](n3cnc4c(N5CCCC5)ncnc43)C2)cc(OC)c1OC	-3.2	-9.8	-15.7	3.8	i	.	.
COc1ccc(CNc2ccccc2)cc1Br	4.5	-4.6	-6.6	-0.5	i	i	0.0
Cc1cccc(C(=O)N/N=C/c2ccc(OC3CSC3)cc2)c1	3.4	19.1	-4.6	2.3	i	i	3.2
Cc1c(C(=O)NCc2ccc3c(c2)OCCO3)sc(=O)n1Cc1ccc(S(=O)(=O)N(C)C)cc1	-6.2	-4.4	6.5	-0.9	i	.	.
Cc1cc(C(=O)CN2C(=O)CCC2=O)c(C)n1Cc1ccccc1	-2.3	-3.5	-6.8	-0.5	+	i	0.3
O=C(O)c1cccnc1Nc1ccc(Cl)cc1	0.2	-3.2	2.6	-0.1	+	+	0.5
O=C(CC1C(=O)NCCN1C(=O)Nc1ccccc1)Nc1cccc(C(F)(F)F)c1 (stereo not given)	5.1	6.0	3.2	2.0	+	i	1.2
O=C(Nc1ccc(F)c(Cl)c1)C1CCN(c2ncnc3c2nc2n3CCCCC2)CC1	3.0	18.4	6.1	-3.1	i	.	.
COc1ccc(CNC(=O)C2Cc3c(-c4ccccc4Oc4ccccc4)ccnc3O2)cc1OC (stereo not given)	-0.4	7.6	5.3	-0.9	i	.	.
Cc1ccc(O)c(NC(=O)CCC2CCCCC2)c1	0.0	3.1	0.7	1.3	i	i	0.4
Cn1c(/C(C#N)=C(\O)CN2CCN(Cc3ccccc3)CC2)nc2ccccc21	1.8	-11.4	6.7	0.4	i	.	.
COC(=O)c1cc(=O)n(Cc2ccc(F)cc2)c(=NCc2ccc(F)cc2)s1	-0.4	39.8	3.1	-2.9	i	.	.
Cn1c(N)c(C(=O)COC(=O)c2ccco2)c(=O)n(C)c1=O	-1.5	-8.0	0.5	-1.1	+	i	0.4
SMILES	Granule exo inh	EBI2 antag	MC4R antag cAMP	MC4R barr agon	Myeloid diff 2	Myeloid diff CP1	GFP autofluor
CC(C)Cn1c(N)c(C(=O)COC(=O)c2cnccn2)c(=O)n(C)c1=O	-4.5	-8.2	5.1	-0.8	+	i	1.1
O=C(NCc1ccccn1)[C@@H]1CCCN1C(=O)[C@@H]1CCCN1C(=O)c1cccc(Cl)c1	-9.1	-7.2	.	.	i	i	0.0
O=C(NCc1ccccc1Cl)C1CCCN(S(=O)(=O)c2cccc3nsnc23)C1 (stereo not given)	-6.2	5.9	2.6	0.8	i	i	0.4
CC(C)Oc1ccc(C(CC(=O)O)Cc2ccccc2)cc1 (stereo not given)	-0.9	-4.9	20.8	1.0	i	.	.
CCOC(=O)c1ccc(NCn2c(=O)oc3ccccc32)cc1	0.5	-0.8	0.6	-0.5	i	i	44.5*
O=Cc1c(-c2ccccc2)cc2oc3ccccc3cc1-2	6.5	11.2	5.8	-1.1	i	i	65.6*
CC(C)=CCC/C(C)=C/CNC(=O)C[C@H]1C[C@H](C(=O)N2CCCCC2)[C@@]2(C)c3[nH]c4ccc(Cl)cc4c3CCN2C1=O	0.1	6.6	-5.9	1.4	+	i	0.0
Cc1cccc(N/C=C/C(=O)c2ccc(Cl)cc2)c1	-2.8	15.9	11.2	1.6	i	.	.
CCCCCCCCC(NC(=O)c1ccc(C#N)cc1)C(=O)NCCC (stereo not given)	-7.3	6.5	4.2	-0.8	i	.	.
COc1ccc([C@H]2C[C@H](n3cc(-c4ccc(F)cc4)nn3)[C@@H](O)CN2CC2CCCCC2)cc1	-2.2	23.1	6.5	0.1	+	i	0.3
O=C(c1ccc([N+](=O)[O-])o1)N1CCN(c2nc3c(Cl)cccc3s2)CC1	10.5	-12.3	5.1	-4.0	i	.	.
Cc1c(C(=O)NCc2ccc3c(c2)OCCO3)sc(=O)n1Cc1ccccc1F	-0.1	1.3	10.1	-0.1	i	.	.
CC(C)CC1Nc2ncnc(N3CCN(c4ccccn4)CC3)c2N(Cc2ccccc2)C1=O (stereo not given)	3.0	12.5	8.1	-3.5	i	.	.
CN1CCN(S(=O)(=O)c2cccc(C(=O)Nc3ccccc3N3CCCCC3)c2)CC1	4.4	2.6	2.1	-2.2	i	i	0.0
CCOc1ccc(NC(=O)Nc2cccnc2)cc1	-3.9	-7.2	26.0	2.1	i	.	.
O=C(CSc1ccc(-c2cccnc2)nn1)Nc1ccccc1F	2.8	-10.2	-2.2	2.4	i	.	.
CC1CCN(S(=O)(=O)c2ccc(NC(=O)CN3CCCC3)cc2)CC1	1.0	-9.0	17.5	0.1	i	.	.
